Source: article PMC4186684 (Molecular Pharmaceutics, 2014)
≈ marks a conversion by molar mass, not a printed value.

Experiments:
[1] = tested on: SK-OV-3 cells; assay: Confocal laser scanning microscopy of cellular uptake; format: cell-based, human; conditions: 10 μM, 1 h at 37 °C, Opti-MEM I, 488 nm excitation
In short: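 SK-OV-3 cells were seeded on coverslips in complete EMEM at 1 × 10⁵ cells/well and held at 50% confluency. Medium was replaced with fluorescein-labeled test peptide in Opti-MEM I reduced serum medium for 1 h at 37 °C. Cells were washed three times with PBS containing Ca/Mg and mounted. Imaging used 488 nm argon laser excitation and a 505–530 nm band-pass filter. FAM served as the comparison.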

[2] = tested on: methicillin-resistant S. aureus (MRSA, ATCC 43300); assay: MIC by broth microdilution; format: cell-based; conditions: Staphylococcus aureus, ATCC43300|MRSA
In short: (§1)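 Cultures were grown overnight in tryptic soy broth at 37 °C, shaken at 175 rpm, then diluted from 1 × 10⁸ to 1 × 10⁵ CFU/mL. Peptides were 5 mM stocks in water, or in 50 mM NH₄HCO₃ for poorly soluble ones. Test compound was mixed 1:39 (v/v) with the suspension, serially 2-fold diluted and incubated statically overnight at 37 °C. MIC was the lowest concentration with no visible growth, in triplicate. Controls were tetracycline (MRSA) and tobramycin (P. aeruginosa).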

[3] = tested on: MRSA (ATCC 43300); assay: MIC used as basis of the time-kill studies; format: cell-based; conditions: Staphylococcus aureus, ATCC43300|MRSA
[4] = tested on: E. coli (ATCC 35218); assay: MIC used as basis of the time-kill studies; format: cell-based; conditions: Escherichia coli, ATCC35218
[5] = tested on: P. aeruginosa (PAO1); assay: MIC by broth microdilution; format: cell-based; conditions: Pseudomonas aeruginosa
In short: as §1

Molecule: 5(6)-Carboxyfluorescein [FAM]
- intracellular fluorescence / localisation (CLSM) [1]: no significant fluorescence

Molecule: CN(C)[C@@H]1C(O)=C(C(N)=O)C(=O)[C@@]2(O)C(O)=C3C(=O)c4c(O)cccc4[C@@](C)(O)[C@H]3C[C@@H]12 [tetracycline]
- MIC [2]: 0.156 µg/mL (≈ 0.351 µM)
- MIC [3]: 0.5 µg/mL (≈ 1.13 µM)
- MIC [4]: 2 µg/mL (≈ 4.5 µM)

Molecule: NC[C@H]1O[C@H](O[C@H]2[C@H](O)[C@@H](O[C@H]3O[C@H](CO)[C@@H](O)[C@H](N)[C@H]3O)[C@H](N)C[C@@H]2N)[C@H](N)C[C@@H]1O [tobramycin]
- MIC [5]: 0.731 µg/mL (≈ 1.56 µM)
